Shown is part of a subset that was picked to be rich in hits.
NOD2-RIPK2 inh = inhibitors of human NOD2-RIPK2 interaction; O43353; CHO BLA complementation NOD2-RIPK2, CCF4 ratio; inhibition, % at 4.98 µM; 360,000 tested, 0.38% active; AID 624267; in the data active = inhibition above about 21%;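 also: 0% = vehicle only and 100% = reference blocker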
UPR XBP1 act = adaptive UPR (XBP1) activation | 330,000 tested, 0.33% active | activation, % at 20 µM | CHO-XBP1 luciferase reporter, IRE1-XBP1 UPR activation, luminescence; percent of tunicamycin response, DMSO as zero | AID 463104;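 active = versus positive control, 20 µM dose yields 30% or more activation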;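 also: 100% = tunicamycin at 10 µg/mL and 0% = DMSO only wells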
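assay system = CHO-XBP1 luciferase reporter cells | amount = 1000 cells/well | buffer or medium = F12 plus 10% FBS | compound dosing = single point, 20 µM final compound, 1% DMSO | incubation = 16-18 h cell attachment at 37 °C, then 6 h compound exposure | detection = Steady-Glo luminescence read | controls = tunicamycin 10 µg/mL and vehicle-only wells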
CHOP inhibitor = CHOP inhibition in unfolded protein response | 220,000 tested, 3.8% active | CHO-K1 CHOP-promoter luciferase, tunicamycin-induced, 15-18 h | inhibition, % at 10 µM;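 active = compounds that reduced the stress-induced luciferase reporter signal by more than about 70% of percent inhibition, limit read from the data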;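 also: 0% = tunicamycin plus vehicle and 100% = wells without tunicamycin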
TLR9-MyD88 block = TLR9-MyD88 interaction inhibition. 340,000 tested, 0.21% active. inhibition, % at 4.98 µM. AID 504734. CHO BLA complementation TLR9-MyD88, CCF4 FRET ratio. Q9NR96+Q99836;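 active = inhibition above the mean over all tested compounds plus 3 SD, cut at about 21% in these data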;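 also: 0% = DMSO only wells and 100% = clavulanate BLA inhibitor control wells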
TLR4 MyD88 comp = TLR4-MyD88 interaction inhibition in cells | O00206+Q99836 | HeLa CL3-4 TLR4/MyD88 BLA complementation, FRET ratio | inhibition, % at 8.4 µM | 200,000 tested, 0.18% active | AID 861; in the data active = inhibition above about 25%;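 also: 0% = vehicle and 100% = reference inhibitor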
CHOP UPR activ = apoptotic UPR (CHOP) activation. activation, % at 10 µM. CHO-CHOP luciferase reporter, luminescence; percent of tunicamycin response over DMSO baseline. 330,000 tested, 0.34% active. AID 449763;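 active = at 10 µM dose, activation of 40% or more, normalized to positive control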;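 also: 100% = tunicamycin at 10 µg/mL and 0% = DMSO alone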
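Assay system: CHO-CHOP cells, stable luciferase reporter of PERK-eIF2a-CHOP signalling / Buffer or medium: F12 plus 10% serum / Compound dosing: one dose, 10 µM in 0.5% DMSO / Times: 6 h compound treatment, 37 °C / Technique: luciferase luminescence / Read-out: % reporter activation, DMSO baseline versus tunicamycin full activation / Benchmarks: tunicamycin and DMSO controls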
Numbers without * were called inactive; nt = no result shown.

SMILES	NOD2-RIPK2 inh	UPR XBP1 act	CHOP inhibitor	TLR9-MyD88 block	TLR4 MyD88 comp	CHOP UPR activ
CSc1ncccc1C(=O)N1CCCC(Nc2ccc(C)c(C)c2)C1 (stereo not given)	-3	-3	nt	-3	nt	3
C=CC[n+]1c(-c2ccc(OCC)cc2)csc1NNC(=O)Nc1ccccc1	10	-2	73*	-3	13	1
O=c1cc(CN2CCN(c3ccccc3F)CC2)c2ccccc2o1	-6	nt	nt	nt	nt	nt
Nc1[nH]c(C(=O)c2ccccc2)c(-c2ccccc2C(F)(F)F)c1C(=O)NCc1cccc2ccccc12	-13	nt	nt	nt	nt	nt
CCCCN1CC(N2CCN(Cc3ccccc3)CC2)CS1(=O)=O (stereo not given)	-9	nt	nt	nt	nt	nt
COC(=O)C(NS(=O)(=O)c1ccc(C)cc1)c1ccccc1 (stereo not given)	-4	-1	3	8	-3	-1
COc1ccc(N2C(=O)CC(c3ccccc3)C2=O)cc1 (stereo not given)	1	0	6	7	nt	0
O=C(Nc1cccc(S(=O)(=O)Nc2ccc(Cl)cc2)c1)c1ccc(Cl)nc1	9	0	73*	-11	-13	2
CCCC1CCC(c2nc(-c3cccnc3)no2)CC1 (stereo not given)	1	6	89*	-8	2	5
Cc1onc(-c2ccccc2Cl)c1C(=O)N1CCCC1	-1	-5	nt	-5	nt	1
Clc1ccc(OCc2nc(-c3ccncc3)no2)c(Cl)c1	1	4	83*	0	5	2
CCN=C1SC(CC(=O)Nc2sc3c(c2C#N)CCCC3)C(=O)N1CC (stereo not given)	-14	4	92*	-4	-2	0
O=C(C[C@H]1C[C@H](C(=O)N2CCCCC2)[C@@]2(CCc3ccccc3)c3[nH]c4ccc(Cl)cc4c3CCN2C1=O)NCc1cccc(C(F)(F)F)c1	-2	4	nt	-1	nt	18
O=C(CSc1nc2ccccc2c2nc3ccccc3n12)NCc1ccco1	3	-2	-14	2	-8	-3
CCCCCc1ccc(S(=O)(=O)NCCc2ccncc2)cc1	-14	0	72*	2	-8	-1
O=C(COc1cc(Cl)c(Cl)cc1Cl)Nc1ccncc1	-13	0	52	0	-7	3
CC(C)(C)NC(=O)NC(=O)COC(=O)CCC1CCCC1	-3	-1	77*	8	nt	1
C[C@@H]1CN([C@H](C)CO)C(=O)CCCn2cc(nn2)CO[C@H]1CN(C)C(=O)Nc1ccc(-c2cccs2)cc1	2	nt	nt	-10	nt	nt
C=C(C)Cn1c2ccc(NC(=O)NCc3ccccc3)cc2c(=O)n1C	-5	nt	nt	nt	nt	nt
Cc1ccc(S(=O)(=O)N2C[C@@H](C)[C@]3(C2)[C@H](O)[C@H](OC(=O)Nc2c(C)noc2C)C[C@H]2C(=O)N(c4ccccc4)C(=O)[C@H]23)cc1	14	nt	nt	-20	nt	nt
Cc1nccn1CC(=O)c1ccccc1	2	nt	nt	-11	nt	nt
CCOC(=O)c1cc2sccc2n1CC(=O)N1CCc2ccccc21	-8	-4	74*	21	8	-2
Cc1nn(C)cc1C(=O)Nc1cc(Oc2ccc(Cl)cc2)cc([N+](=O)[O-])c1	-9	0	82*	5	6	-3
Cc1cc(NC(=O)c2ccc3nc(-c4ccccc4)c(-c4ccccc4)nc3c2)no1	1	13	78*	-1	-2	8
O=C(NCc1ccncc1)[C@@H]1CCCN1C(=O)[C@@H]1CCCN1C(=O)c1ccccc1	8	nt	nt	nt	nt	nt
SMILES	NOD2-RIPK2 inh	UPR XBP1 act	CHOP inhibitor	TLR9-MyD88 block	TLR4 MyD88 comp	CHOP UPR activ
O=C(CN1C(=O)/C(=C/c2ccccc2F)Oc2ccccc21)N1CCN(c2ccccn2)CC1	-3	3	86*	-6	-10	4
CCOC(CNC(=O)c1[nH]c(C(F)(F)F)nc1-c1ccccc1)OCC	-8	nt	nt	nt	nt	nt
CC(NC(=O)C1CCN(CCOc2ccc(Cl)cc2)CC1)c1cccc2ccccc12 (stereo not given)	1	nt	nt	nt	nt	nt
Cc1c(NC(=O)CSc2nnc(-c3ccncc3)o2)c(=O)n(-c2ccccc2)n1C	3	-3	-4	-3	5	0
COc1ccc(/C=N/Nc2nnc(-c3ncc[nH]3)c3ccccc23)cc1	1	7	-12	-2	-2	7
CC(=NCCc1c(C)[nH]c2ccc(OC(F)(F)F)cc12)C1=C(O)CC(c2ccccc2)CC1=O (stereo not given)	-5	0	72*	1	-1	0
O=C(Nc1ccccc1NC(=O)c1c(F)c(F)c(F)c(F)c1F)c1c(F)c(F)c(F)c(F)c1F	2	-1	77*	-4	11	2
CN=c1scc(-c2ccccc2F)n1/N=C/c1ccc[nH]1	4	-10	98*	6	0	-9
CC(C)(C)c1ccc(OCc2nc(-c3ccccn3)no2)c(Br)c1	0	-2	68	-1	-6	5
Clc1cc(Cl)c(OCc2nc(-c3ccccn3)no2)cc1Cl	-5	2	96*	-2	15	1
Cc1nnc(SCCn2c(N3CCC(Cc4ccccc4)CC3)nc3c2c(=O)[nH]c(=O)n3C)s1	nt	0	13	nt	nt	1
CN(C)C(=O)/C(C#N)=C\c1cc(Br)c(Sc2ccc(Cl)cc2)o1	-4	nt	80*	-5	2	nt
Cc1cnc(CNC(=O)c2csc([C@@H]3C[C@H](O)[C@@H](CO)O3)n2)cn1	-5	nt	nt	nt	nt	nt
Cc1ccc(C(=O)n2c(N)nc3ccccc32)cc1	-5	-6	75*	-9	1	-9
COc1ccc(C(=O)/C=C2/C(=O)Nc3ccccc32)cc1OC	10	-2	nt	5	nt	48*
CN(C)c1ccc(/C=C(\C#N)C(=O)NCc2ccco2)cc1	nt	3	32	nt	2	6
COC(=O)c1cccc(NS(=O)(=O)c2ccc(OC)c(C(=O)N3CCOCC3)c2)c1C	-19	0	nt	3	nt	1
CC(C)OC(=O)C(C(=O)C(F)(F)F)c1cc(NS(=O)(=O)c2ccc3ccccc3c2)c2ccccc2c1O (stereo not given)	14	-1	92*	-5	2	3
Cc1ccc(S(=O)(=O)NCCSCc2ccccc2)cc1	-1	-2	22	9	-14	1
COc1ccc([N+](=O)[O-])cc1NC(=O)C(C)c1ccccc1 (stereo not given)	-5	-3	58	13	2	1
CC(=O)c1c(C)[nH]c(C(=O)OCC(=O)Nc2ccc(C)cc2[N+](=O)[O-])c1C	-3	-4	89*	-6	0	3
CCc1nc2c(OCCC3CCCCC3)cccn2c1N(C)C(=O)COc1ccccc1	-3	nt	nt	nt	nt	nt
COc1ccc(N=Nc2cnc(C)nc2-c2ccccc2)cc1	1	0	73*	8	-7	0
COc1cccc(/C=N/Nc2snc(SC)c2C#N)c1O	14	1	-1	-2	-6	10

Compound activity (PubChem)
